pIC50: −log10 of the molar value.
Columns and labels:
[1] = Metabolic stability in rat liver microsome assessed as compound remaining at 20 uM measured after 32 mins in presence of NADP and GSH by HPLC analysis; type: ADME; conditions: liver microsomes, read-out: Stability
Outline: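 Rat liver microsomes (final 2 mg/mL) in 50 mM phosphate pH 7.4 with 0.3 mM NADP+, 5.3 mM glucose-6-phosphate, G6PDH, 10 mM MgCl2 and 5 mM EDTA. 20 μM compound added at 37 °C. Aliquots at 0, 16 and 32 min were quenched in ice-cold acetonitrile and centrifuged. HPLC peak area at 254/280 nm was expressed relative to 0 min.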

[2] = system: Leishmania major; test: Antileishmanial activity against wild type Leishmania major FV1 promastigotes […] assessed as inhibition of parasite growth incubated for 72 hrs by automatic microtiter plate reader analysis; type: functional, organism-based
Outline: (§1)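 Promastigotes were grown in Schneider's medium (4 mM glutamine, gentamicin, 10% heat-inactivated FBS, pH 6.9, 27 °C). Cells were seeded at 1.5 × 10^5/well and exposed to a concentration series for 72 h at 27 °C.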

[3] = Metabolic stability in rat liver microsome assessed as drug metabolism measured up to 32 mins in absence of inhibitor by HPLC analysis relative to control; conditions: liver microsomes, without inhibitor
[4] = Cytotoxicity against mouse L929 cells assessed as inhibition of cell growth incubated for 72 hrs by MTS assay; type: toxicity, cell-based
Outline: (§2)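 Cells in DMEM + 10% heat-inactivated FBS with penicillin/streptomycin at 37 °C, 5% CO2. They were seeded at 1 × 10^4/well and incubated with a concentration series for 72 h at 37 °C. Viability was read by MTS/PMS assay at 490 nm and IC50 derived.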

[5] = system: Leishmania braziliensis; test: Antileishmanial activity against wild type Leishmania braziliensis UA847 amastigotes infected in mouse peritoneal macrophage assessed as inhibition of parasite growth incubated for 72 hrs by giemsa staining based analysis; type: functional, organism-based
Outline: (§3)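 Mouse peritoneal macrophages (1 × 10^5/well on coverslips, DMEM + 10% heat-inactivated FBS, penicillin/streptomycin) adhered overnight at 37 °C, 5% CO2. They were infected overnight with late-log promastigotes at a 20:1 parasite:macrophage ratio. Cells were then treated with compound for 72 h at 37 °C and Giemsa-stained. Amastigotes per 100 macrophages were counted to derive IC50; mean ± SD of 3–4 independent experiments.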

[6] = system: Leishmania braziliensis; test: Antileishmanial activity against wild type Leishmania braziliensis UA847 promastigotes […] assessed as inhibition of parasite growth incubated for 72 hrs by automatic microtiter plate reader analysis; type: functional, organism-based; outline: as §1
[7] = system: Leishmania donovani; test: Antileishmanial activity against miltefosine resistant Leishmania donovani HU3MILR40 amastigotes infected in mouse peritoneal macrophage assessed as inhibition of parasite growth incubated for 72 hrs by giemsa staining based analysis; type: functional, organism-based
Outline: (§4)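 Mouse peritoneal macrophages in DMEM + 10% heat-inactivated FBS, penicillin/streptomycin; 1 × 10^5 cells per well on coverslips, adhered overnight at 37 °C, 5% CO2, non-adherent cells washed off. Infected overnight with late-log promastigotes at parasite:macrophage 40:1. Compound exposure 72 h at 37 °C; Giemsa stain, amastigotes per 100 macrophages counted, IC50 derived; means ± SD of 3–4 independent experiments.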

[8] = system: Leishmania amazonensis; test: Antileishmanial activity against wild type Leishmania amazonensis LV78 amastigotes infected in mouse peritoneal macrophage assessed as inhibition of parasite growth incubated for 72 hrs by giemsa staining based analysis; type: functional, organism-based; outline: as §3
[9] = system: Leishmania donovani; test: Antileishmanial activity against wild type Leishmania donovani HU3 promastigotes […] assessed as inhibition of parasite growth incubated for 72 hrs by automatic microtiter plate reader analysis; type: functional, organism-based
[10] = system: Leishmania donovani; test: Antileishmanial activity against wild type Leishmania donovani HU3 amastigotes infected in mouse peritoneal macrophage assessed as inhibition of parasite growth incubated for 72 hrs by giemsa staining based analysis; type: functional, organism-based; outline: as §4
[11] = Cytotoxicity against mouse peritoneal macrophage assessed as inhibition of cell growth incubated for 72 hrs by giemsa staining based analysis; type: toxicity; conditions: peritoneal macrophages
[12] = Hepatotoxicity against mouse TAMH cells assessed as cell viability at 7.8 to 125 uM incubated for 24 to 48 hrs by MTT assay; type: toxicity, cell-based; conditions: dose lower 7.8 µM, time lower 24 hrs, dose upper 125 µM, time upper 48 hrs, read-out: Activity
Outline: (§5)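 TAMH mouse liver cells in FCS-free DMEM/F12 with 5% PANEXIN NTA, 10 mM nicotinamide and gentamicin. Seeded at 20 000/well and attached 24 h at 37 °C, 5% CO2. DMSO-diluted compounds were applied for 24 or 48 h. MTT was added for 4 h, formazan dissolved in DMSO and A570 read. Viability was background-corrected and expressed relative to DMSO controls; mean ± SD, ≥3 experiments.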

[13] = biological target: Voltage-gated inwardly rectifying potassium channel KCNH2 (Homo sapiens, UniProt Q12809); test: Inhibition of human ERG stably overexpressed in HEK293 cells incubated for 30 mins by FLIPR assay; type: toxicity, cell-based; conditions: for IC25: human, hek293, 0.5 h, time 30 min
[14] = Metabolic stability in rat liver microsome assessed as parent compound remaining at 50 degreeC measured after 16 mins after heat treatment by HPLC analysis; conditions: liver microsomes, heat-treated
[15] = system: Leishmania donovani; test: Antileishmanial activity against miltefosine resistant Leishmania donovani HU3MILR40 promastigotes […] assessed as inhibition of parasite growth incubated for 72 hrs by automatic microtiter plate reader analysis; type: functional, organism-based
Outline: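 Promastigote (free parasite) assay: Schneider's Drosophila medium with 4 mM glutamine, 25 μg mL−1 gentamicin, 10% heat-inactivated FBS, pH 6.9, 27 °C. 1.5 × 10^5 promastigotes per well exposed to a concentration series for 72 h at 27 °C.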

[16] = Metabolic stability in rat liver S9 fraction assessed as compound remaining at 20 uM measured after 32 mins in presence of NADP and GSH by HPLC analysis; type: ADME, subcellular; conditions: read-out: Stability
Outline: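 Rat liver S9 (final 4 mg/mL) in 50 mM phosphate pH 7.4 with NADPH-regenerating system (0.3 mM NADP+, 5.3 mM glucose-6-phosphate, G6PDH), 10 mM MgCl2 and 5 mM EDTA. Pre-warmed 10 min at 37 °C, then 20 μM compound and 5.5 μM GSH added. Samples taken at 0, 16 and 32 min were quenched in ice-cold acetonitrile. HPLC (254/280 nm) peak area was expressed relative to 0 min.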

[17] = system: Leishmania amazonensis; test: Antileishmanial activity against wild type Leishmania amazonensis LV78 promastigotes […] assessed as inhibition of parasite growth incubated for 72 hrs by automatic microtiter plate reader analysis; type: functional, organism-based; outline: as §1
[18] = system: RAW264.7; test: Cytotoxicity against mouse RAW264.7 cells assessed as inhibition of cell growth incubated for 72 hrs by MTS assay; type: functional, cell-based; conditions: RAW264.7, 72 h; outline: as §2
[19] = Hepatotoxicity against human HepG2 cells assessed as cell viability at 62.5 uM incubated for 48 hrs by MTT assay; type: toxicity, cell-based; conditions: read-out: Activity
Outline: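 HEP-G2 cells in RPMI 1640 + 10% heat-inactivated FBS, penicillin/streptomycin. Seeded at 15 000/well and attached 24 h at 37 °C, 5% CO2. Compounds were serially diluted in DMSO, with 24 or 48 h exposure. MTT (2.5 mg/mL solution) was added for 4 h, formazan dissolved in DMSO and A570 read. Viability was background-corrected against DMSO-treated cell controls; mean ± SD, ≥3 experiments.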

[20] = Hepatotoxicity against mouse TAMH cells assessed as cell viability at 62.5 uM incubated for 48 hrs by MTT assay; type: toxicity, cell-based; conditions: read-out: Activity; outline: as §5
[21] = Metabolic stability in rat liver microsome assessed as parent compound remaining at 50 degreeC measured after 32 mins after heat treatment by HPLC; conditions: liver microsomes, heat-treated
[22] = biological target: T1, hERG (KCNH2) (Homo sapiens, UniProt Q12809); test: Inhibition of human ERG stably overexpressed in HEK293 cells assessed as remaining activity at 6 uM incubated for 30 mins by FLIPR assay; type: toxicity, cell-based; conditions: HEK293 cells stably overexpressing hERG, read-out: Activity
Outline: (§6)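 HEK-293 cells stably expressing hERG, seeded at 60 000/well and grown 24 h. Compounds were added in DMSO (final 0.5%) and incubated 30 min in the dark. After 20 s baseline, Tl+ stimulus (3 mM) was added and fluorescence (ex 485/em 535 nm) recorded for 2.5 min.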

[23] = biological target: T1, hERG (KCNH2); test: Inhibition of human ERG stably overexpressed in HEK293 cells assessed as remaining activity at 25 uM incubated for 30 mins by FLIPR assay; type: toxicity, cell-based; conditions: HEK293 cells stably overexpressing hERG, read-out: Activity; outline: as §6

Voltage-gated inwardly rectifying potassium channel KCNH2, sequence (Q12809 whole entry): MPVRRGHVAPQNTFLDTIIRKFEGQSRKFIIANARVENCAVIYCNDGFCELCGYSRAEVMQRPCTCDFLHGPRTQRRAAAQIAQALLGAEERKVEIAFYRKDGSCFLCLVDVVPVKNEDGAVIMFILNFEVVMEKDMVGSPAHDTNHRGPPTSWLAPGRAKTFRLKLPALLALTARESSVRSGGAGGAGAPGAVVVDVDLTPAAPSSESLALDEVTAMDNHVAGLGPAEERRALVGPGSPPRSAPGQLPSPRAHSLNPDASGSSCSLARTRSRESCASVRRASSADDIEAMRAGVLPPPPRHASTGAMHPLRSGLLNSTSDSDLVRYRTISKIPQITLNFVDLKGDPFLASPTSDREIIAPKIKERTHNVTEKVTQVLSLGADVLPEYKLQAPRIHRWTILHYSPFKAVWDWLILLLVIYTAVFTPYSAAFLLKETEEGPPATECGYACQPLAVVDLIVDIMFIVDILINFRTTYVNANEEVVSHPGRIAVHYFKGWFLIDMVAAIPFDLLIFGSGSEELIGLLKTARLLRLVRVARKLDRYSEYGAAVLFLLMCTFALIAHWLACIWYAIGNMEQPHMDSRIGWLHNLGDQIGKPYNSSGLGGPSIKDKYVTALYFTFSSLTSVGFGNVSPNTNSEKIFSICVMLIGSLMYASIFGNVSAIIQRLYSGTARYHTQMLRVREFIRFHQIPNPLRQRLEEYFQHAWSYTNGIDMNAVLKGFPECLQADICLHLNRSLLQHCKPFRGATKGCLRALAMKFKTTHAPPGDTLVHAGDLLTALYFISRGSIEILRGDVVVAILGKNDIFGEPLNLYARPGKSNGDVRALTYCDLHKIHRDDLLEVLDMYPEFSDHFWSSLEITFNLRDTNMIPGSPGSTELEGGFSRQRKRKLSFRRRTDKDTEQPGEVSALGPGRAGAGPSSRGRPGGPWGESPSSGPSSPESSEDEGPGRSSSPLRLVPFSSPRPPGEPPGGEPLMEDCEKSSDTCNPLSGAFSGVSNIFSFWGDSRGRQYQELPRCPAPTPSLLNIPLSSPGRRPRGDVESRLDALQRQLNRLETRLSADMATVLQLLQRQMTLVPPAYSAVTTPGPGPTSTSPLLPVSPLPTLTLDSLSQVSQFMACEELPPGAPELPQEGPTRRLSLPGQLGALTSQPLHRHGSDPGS
T1 sequence (Q12809 whole entry): as above

SMILES | remaining at 32 min, 20 µM [1] | pIC50 [2] | metabolised at 32 min [3] | IC50 at 72 h [4] | pIC50 [5] | pIC50 [6] | pIC50 [7] | pIC50 [8] | pIC50 [9] | pIC50 [10] | IC50 at 72 h [11] | IC25 [13] | pIC50 [15] | remaining at 32 min, 20 µM [16] | pIC50 [17] | pIC50 [18] | further results
CCc1ccc(OCc2ncc([N+](=O)[O-])n2C)cc1 | 0% | 5.85 | 100% | 71.8 µM | < 5.00 | 5.41 | < 5.00 | < 5.00 | 5.30 | < 5.00 | > 100 µM | 14.9 µM | 5.28 | 96.4% | 5.35 | < 4.16 | viability at up to 125 µM [12]: > 50%; remaining at 16 min [14]: 16%
CSc1ccc(OCc2ncc([N+](=O)[O-])n2C)cc1 [FEXINIDAZOLE] | 0% | 5.72 | 100% | > 100 µM | < 5.00 | 5.41 | < 5.00 | < 5.00 | 5.48 | < 5.00 | > 82 µM | 8.6 µM | 5.26 | 73.4% | 5.15 | < 4.00 | viability at 48 h, 62.5 µM [19]: 95%; viability at 48 h, 62.5 µM [20]: 90%; remaining at 32 min [21]: 11%; activity at 0.5 h, 6 µM [22]: 78%; pIC50 [13]: ~4.97; activity at 0.5 h, 25 µM [23]: 34%
